Assay outcomes deposited in PubChem by Broad Institute.
The list is not random: actives were taken first. Their share in the collection is about 2.6%.
E-sel inducer: induces E-selectin expression in human endothelial cells; HUVEC E-selectin immunofluorescence imaging; normalized: neutral wells 0, TNF-alpha wells 100; activation, % at 7.58 µM; 0.37% of 260,000 active;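 active = mean E-selectin-positive cell signal at least 10% of the positive control, reached in at least 60% of replicates, without over 20% cell loss; inconclusive = no rule given, readout overlaps actives, possibly toxicity-flagged; inactive = the rest, including those meeting only one limit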
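Read-out: % PE-positive cells | Test system: HUVEC | Doses: One compound dose added by pin transfer | Buffer or medium: EGM-2 over gelatin coat | Signal: Immunofluorescence imaging | Benchmarks: TNF-alpha, DMSO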
rRNA inh HTS: selective bacterial rRNA inhibition in E. coli; E. coli WT GFP vs humanized-ribosome RFP mutants, fluorescence, 24 h; stronger effect = lower value; DMSO median 0, no signal -100; GFP signal change (wild-type ribosome), % (concentration not given with the values); 1.6% of 350,000 active; AID 720706;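 active = significant combined selectivity score with lowered wild-type GFP, culture density cut under 30%, mutant RFP and density less affected; inactive = any of these conditions unmet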
RAD52 anneal inh: RAD52 (human) annealing inhibition | inhibition, % at 18.7 µM | 0.46% of 360,000 active | P43351 | recombinant RAD52 DNA annealing, FRET fluorescence;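 active = every replicate showing at least 50% inhibition; inconclusive = mean inhibition at least 50% but not in every replicate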
INS-1E GSIS act: GLuc luminescence reporter in INS-1E cells, primary screen for activators of glucose-dependent secretion of insulin | INS-1E GLuc reporter insulin secretion, 2-3 h | activation, % at 16.6 µM | 0.61% of 370,000 active;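 active = lowest replicate activation of at least 40%, so every replicate reaches that level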;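 note: 0% = median of neutral control wells and 100% = median of IBMX positive control wells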
MLL AF4-AF9 inh: inhibitors of human MLL-AF4/AF9 interaction; AlphaScreen, biotin-AF4 peptide binding to FLAG-AF9; 0.47% of 350,000 active; inhibition, % at 10 µM;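 active = every replicate reaching a set inhibition limit, whatever the replicate mean, cut at about 25% in these data; inconclusive = mean inhibition reaches that limit but some replicates miss it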;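 note: 0% = plate neutral control median and 100% = total signal loss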
RAD54 branch: blocks human RAD54 Holliday junction branch migration | Q92698 | FAM/BHQ fluorescence | inhibition, % at 10.4 µM | 0.14% of 360,000 active;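 active = mean normalized replicate activity at least 40 and at least half of replicates scoring 40 or more; inconclusive = only one of the two criteria met; inactive = mean below 40 and under half of replicates reaching 40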;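 note: 0% = median of neutral control wells and 100% = median of positive control wells; inhibitors cause a drop in the FAM fluorescence signal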
Target sequence (Q92698 whole entry, looked up): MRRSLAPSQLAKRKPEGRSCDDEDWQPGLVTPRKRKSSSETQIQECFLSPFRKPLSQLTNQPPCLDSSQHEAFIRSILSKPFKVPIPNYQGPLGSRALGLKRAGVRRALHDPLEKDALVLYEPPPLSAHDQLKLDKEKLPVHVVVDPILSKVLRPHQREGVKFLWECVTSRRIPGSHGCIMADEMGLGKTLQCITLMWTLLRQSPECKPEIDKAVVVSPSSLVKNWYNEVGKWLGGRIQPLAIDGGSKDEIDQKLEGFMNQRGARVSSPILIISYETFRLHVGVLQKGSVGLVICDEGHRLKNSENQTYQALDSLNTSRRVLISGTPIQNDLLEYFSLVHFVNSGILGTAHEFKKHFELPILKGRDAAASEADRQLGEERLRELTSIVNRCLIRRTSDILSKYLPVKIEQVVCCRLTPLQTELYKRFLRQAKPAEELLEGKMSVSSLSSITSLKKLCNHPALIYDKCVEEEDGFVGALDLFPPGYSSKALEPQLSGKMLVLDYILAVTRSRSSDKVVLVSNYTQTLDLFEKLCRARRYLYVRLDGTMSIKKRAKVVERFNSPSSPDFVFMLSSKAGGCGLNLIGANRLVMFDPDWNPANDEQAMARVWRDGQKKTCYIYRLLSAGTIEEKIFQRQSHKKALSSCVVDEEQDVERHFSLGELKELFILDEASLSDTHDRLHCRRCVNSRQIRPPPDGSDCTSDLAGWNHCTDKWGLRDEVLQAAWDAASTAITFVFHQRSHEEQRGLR
HepG2 cytotox: kills or reduces viability of HepG2 cells; shares compounds with rRNA inh HTS; ATP luminescence, 72 h; activity change, negative = cytotoxicity, unspecified at 26 µM; 30 tested, under 10 active; AID 743480;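 active = compounds whose fitted half-maximal signal-loss concentration is at most twice their highest valid dose; inconclusive = flat curve with 30 to 70% signal loss, or poor fit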
AID977621: wild-type E. coli growth inhibition versus H69 humanized strain – H69 mutant RFP, wild-type GFP, cherry-pick, dose response | shares compounds with rRNA inh HTS | fluorescence, 24 h | activity change, negative = inhibition at 50 µM | 1,900 tested, under 10 active | AID 977621;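 active = Wild-type ribosome reporter drop at least double the humanized mutant ribosome reporter drop, growth loss under a set limit; inconclusive = no clear call, values can overlap the other calls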;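 note: wild-type GFP and H69 mutant RFP strains grown together 50/50 in each well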
AID977628: growth of wild-type and h24-humanized E. coli strains – h24 mutant RFP vs wild-type GFP, cherry-pick, dose response; AID 977628; E. coli WT GFP strain growth, fluorescence, 24 h; 1,900 tested, under 10 active; shares compounds with rRNA inh HTS; activity change, negative = inhibition at 50 µM;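 active = compound lowering the normal-ribosome reporter at least twice as much as the humanized-ribosome reporter, growth loss under a set limit; inconclusive = no clear call, values can overlap the other calls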;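 note: wild-type GFP and h24 humanized RFP strains co-cultured 1 to 1 per well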
Starred values were filed as active, the others as inactive; ? = inconclusive; . = no result shown.

SMILES | E-sel inducer | rRNA inh HTS | RAD52 anneal inh | INS-1E GSIS act | MLL AF4-AF9 inh | RAD54 branch | AID977621 | AID977628 | others
COc1ccc(C#Cc2ccc3c(c2)[C@@H]2[C@@H](CCN2Cc2nccs2)[C@@H](CO)N3)cc1 | 0.2 | -21.9* | . | 12.2 | -2.2 | 0.9 | . | ?
Cc1cccc(-c2cc3nc4c(c(N5CCOCC5)n3n2)CCCC4)c1 | . | -32.6* | -20.0 | 1.6 | 0.7 | 9.0 | -16.9 | ?
CN(C)c1ccc(C(=S)NC2CCCCC2)cc1 | . | 9.2 | -18.6 | 4.3 | -0.7 | . | . | .
CN(C)CCCN(C(=O)CCSc1ccccc1)c1nc2cc3c(cc2s1)OCO3 | . | -31.1* | 45.6 | -64.6 | ? | 11.7 | -5.15 | -3.77
Fc1ccccc1C1CCN(Cc2nc(COc3ccccc3)no2)C1 (stereo unspecified) | 0.2 | -16.1* | -22.8 | -38.5 | 4.1 | -4.4 | -8.29 | -2.02
CCn1cc(CCC(=O)NCCc2ccccc2)c2ccccc21 | 0.2 | -19.3* | -14.6 | -36.8 | 1.9 | -13.2 | -7.97 | ?
COCc1cn(CC[C@H]2CC[C@@H](NC(=O)Nc3ccc4c(c3)OCO4)[C@@H](CO)O2)nn1 | -0.1 | -2.3 | 4.5 | -1.6 | -2.5 | 3.8 | . | .
O=C(NCc1ccc(Cl)cc1)c1csc(-c2cccnc2)n1 | -0.1 | -36.7* | -11.0 | 27.5 | . | . | ? | .
CCN(c1ccccc1)S(=O)(=O)c1ccc(Cl)c(C(=O)NCc2ccco2)c1 | . | -20.6* | -47.3 | -45.5 | 2.2 | -7.1 | -19.4 | .
C[C@H]1CN([C@@H](C)CO)C(=O)c2cccc(NS(=O)(=O)c3ccc(Cl)cc3)c2O[C@H]1CN(C)CC1CC1 | 0.4 | 1.4 | 4.2 | 11.6 | -13.5 | -3.6 | . | .
Cn1c(-c2ccccc2)cnc1NCc1ccccc1 | . | 16.7 | -27.0 | 1.0 | 8.3 | 8.9 | . | .
C[C@@H](NC(=O)C[C@H]1CC[C@H]2[C@@H](COC[C@@H](O)CN2C)O1)c1ccccc1 | 0.0 | 2.6 | -4.1 | 5.9 | 1.5 | 2.1 | . | .
O=C(CCNC(=O)c1ccccc1)Nc1ccc(Cl)c(S(=O)(=O)N2CCCCC2)c1 | -0.1 | -40.8* | -8.3 | -35.5 | 2.9 | -9.1 | -15.5 | .
CNC[C@@H]1Oc2c(NC(=O)c3nc4ccccc4s3)cccc2C(=O)N([C@@H](C)CO)C[C@H]1C | 0.1 | 0.1 | 14.3 | 5.9 | -2.9 | 14.1 | . | .
S=C1SCN(Cc2cccnc2)CN1Cc1cccnc1 | . | -29.0* | -8.4 | . | -4.0 | . | -15.4 | -21.7
Cc1nc2ccccc2nc1N1CCCC1 | -0.2 | 0.3 | -6.5 | 5.0 | 13.5 | 4.6 | . | .
COc1cccc(C(=O)Nc2cc(C)nn2-c2ccccc2)c1OC | 0.4 | -34.2* | -9.5 | 5.8 | 3.7 | 1.2 | . | . | HepG2 cytotox=13.5
COc1ccc(N2CCc3c(C)nc4c(OC)cc(OC)cc4c32)c(OC)c1 | . | . | . | . | . | 44.3 | . | .
COc1ccccc1CNC(=O)C[C@H]1C[C@@H]2c3cc(NC(=O)C4CCOCC4)ccc3O[C@@H]2[C@H](CO)O1 | 0.1 | 1.3 | 0.0 | 1.5 | 1.6 | 6.1 | . | .
Cc1[nH]nc2c1C(c1ccc(F)cc1)N(Cc1ccccc1)C2=O (stereo unspecified) | 0.1 | -21.0* | 6.5 | -11.4 | . | . | . | ?
C[C@H](CO)N1C[C@H](C)[C@@H](CN(C)C(=O)Nc2ccccc2)OCCCC[C@H](C)Oc2ccc(NC(=O)Nc3ccc(C(F)(F)F)cc3)cc2C1=O | . | 1.0 | . | 0.9 | . | . | . | .
CCOC(=O)C(CC)Sc1cc(C)nc2ccc(OC)cc12 (stereo unspecified) | 1.9 | -30.1* | -2.2 | -2.3 | -1.6 | 12.5 | -12.1 | .
